T cruzi HTS = blocks T. cruzi growth inside host cells. activity score (inhibition), % at 5.01 µM. intracellular Trypanosoma cruzi in host cells, plate reader. 22,000 compounds, 4.9% hits; in the data active = activity score above about 55%;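 note: parasites and compound incubated about four days before reading; 0% = median of neutral control wells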
A1 apoptosis 2 = A1 inhibition read as caspase activation | MEF A1-2A-BIM cells, caspase-Glo luminescence, 3 h; percent of clofoctol response, DMSO zero | caspase activation, % (concentration not given with the values) | 24,000 tested, under 10 active | AID 2465; in the data active = caspase activation above about 5.9%
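Test system – A1-2A-BIM-expressing MEF cells · Input – 2500 cells/well · Medium – RPMI-1640 growth medium with 10% FBS · Compound dosing – 50 nL pinned compound · Timing – 3 h compound exposure at 37 °C · Technique – Caspase-Glo luminescence (DEVD substrate) · Evaluation – Caspase-3/7 activity from luminescence increase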
INS-1E ATP HTS = INS-1E beta cell protection from cytokine death. INS-1E cytokine-induced death, ATP luminescence, 48 h; normalised: neutral wells 0, positive control 100. protection from cytokine-induced ATP loss, % at 10 µM. 20,000 compounds, 0.1% hits. AID 488910;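 active = mean replicate protection from cytokine-induced ATP loss at least 50% and at least 75% of replicates each reaching 50%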
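Assay system: INS-1E rat insulinoma cells. Amount: 8000 cells per well. Medium: phenol-red-free RPMI with 5% fetal bovine serum. Reagent: IL-1β, TNF-α and IFN-γ cytokine mix. Doses: one compound concentration, pin transfer. Schedule: 48 h co-treatment, 10 min post-lysis read. Detection: CellTiter-Glo luminescence measuring cellular ATP.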
* = called active by the depositor. The full list was thinned out, with hits kept by preference.

For COC(=O)c1ccc(/C=N/NC(=O)c2ccc(C(=O)NO)cc2)cc1 the results were A1 apoptosis 2 -1.
Screening C[C@@H]1CN([C@@H](C)CO)C(=O)c2cccc(NC(=O)CCCCCC(=O)Nc3ccccc3N)c2O[C@H]1CN(C)S(=O)(=O)c1ccc(F)cc1 returned T cruzi HTS -6 and INS-1E ATP HTS -15.
For C=CCC/C=N/NC(=O)CCCCCCC(=O)NO the results were A1 apoptosis 2 -1.
Screening COc1ccc(/C=N/NC(=O)CCCCCC(=O)O)c(O)c1 returned T cruzi HTS -10, A1 apoptosis 2 0 and INS-1E ATP HTS 3.
Screening C[C@@H]1CCCCO[C@H](CN(C)C(=O)c2ccccc2)[C@@H](C)CN([C@@H](C)CO)C(=O)c2cc(NC(=O)Nc3ccc(C(F)(F)F)cc3)ccc2O1 returned A1 apoptosis 2 0.
`C[C@H]1CN([C@@H](C)CO)C(=O)c2cccc(NC(=O)c3nc4ccccc4s3)c2O[C@H]1CN(C)Cc1ccc(-c2ccccc2)cc1` gave T cruzi HTS 23, A1 apoptosis 2 -1 and INS-1E ATP HTS -23.
`C[C@H]1CN([C@@H](C)CO)C(=O)Cc2cc(N(C)C)ccc2O[C@@H]1CN(C)Cc1ccccc1` gave T cruzi HTS 58*, A1 apoptosis 2 1 and INS-1E ATP HTS -6.
For COc1cccc(S(=O)(=O)N(C)C[C@@H]2Oc3ncc(-c4ccccc4)cc3C(=O)N([C@H](C)CO)C[C@@H]2C)c1 the results were T cruzi HTS 31 and INS-1E ATP HTS 0.
`C=CC[C@@]12N=C(c3ccc(OCCCO)cc3)O[C@@H]1c1ccccc1N(CCS(=O)(=O)c1ccccc1)C2=O` gave A1 apoptosis 2 0.
Screening COc1ccc(NC(=O)Nc2ccc3c(c2)CC(=O)N([C@@H](C)CO)C[C@H](C)[C@@H](CN(C)Cc2ccc(C(F)(F)F)cc2)O3)cc1 returned T cruzi HTS 74* and INS-1E ATP HTS -19.
`C[C@H]1CN([C@@H](C)CO)C(=O)c2cccc(NC(=O)c3ccncc3)c2O[C@H]1CN(C)Cc1ccc2c(c1)OCO2` gave T cruzi HTS 62*, A1 apoptosis 2 -1 and INS-1E ATP HTS 1.
Screening C[C@@H]1CN([C@@H](C)CO)C(=O)c2cc(N(C)C)ccc2O[C@H]1CN(C)Cc1ccc(C(=O)Nc2ccccc2N)cc1 returned T cruzi HTS 35 and INS-1E ATP HTS 3.
`COc1ccc(S(=O)(=O)N(C)C[C@H]2Oc3ccc(NS(=O)(=O)c4ccc(Cl)cc4)cc3CC(=O)N([C@H](C)CO)C[C@H]2C)cc1` gave T cruzi HTS 67* and INS-1E ATP HTS -8.
C[C@H]1CN([C@@H](C)CO)C(=O)c2cccc(NC(=O)c3nc4ccccc4s3)c2O[C@H]1CN(C)S(=O)(=O)c1cccs1 was read as T cruzi HTS 37, A1 apoptosis 2 0 and INS-1E ATP HTS -11.
`O=C(NO)c1cccc(C(=O)N/N=C/c2ccc(-n3ccnc3)cc2)c1` gave T cruzi HTS -21, A1 apoptosis 2 1 and INS-1E ATP HTS 10.
For C[C@H](CO)N1C[C@H](C)[C@H](CN(C)Cc2ccc(-c3ccccc3)cc2)Oc2c(NC(=O)C3CC3)cccc2C1=O the results were T cruzi HTS -13, A1 apoptosis 2 2 and INS-1E ATP HTS -25.
For C[C@@H]1CN([C@@H](C)CO)C(=O)c2cc(NC(=O)Nc3ccc(F)cc3)ccc2O[C@@H](C)CCCCO[C@@H]1CN(C)CC1CCCCC1 the results were A1 apoptosis 2 1.
`C[C@@H]1CN([C@@H](C)CO)C(=O)c2cccc(NC(=O)Nc3ccc(C(F)(F)F)cc3)c2O[C@@H]1CN(C)Cc1ccc(Oc2ccccc2)cc1` gave T cruzi HTS 87* and INS-1E ATP HTS -92.
COC(=O)c1ccc(/C=N/NC(=O)c2ccccn2)cc1 was read as A1 apoptosis 2 -11.
Screening C[C@H]1CN([C@@H](C)CO)C(=O)c2cccc(NC(=O)c3ccncc3)c2O[C@H]1CN(C)C(=O)Nc1ccc(F)cc1 returned T cruzi HTS 64* and INS-1E ATP HTS 7.
For C[C@@H]1CN([C@H](C)CO)C(=O)Cc2cc(NS(=O)(=O)c3ccccc3)ccc2O[C@H]1CN(C)Cc1ccc(Oc2ccccc2)cc1 the results were T cruzi HTS 40 and INS-1E ATP HTS -19.
O=C(CCCCCCC(=O)N/N=C/c1ccccn1)NO was read as A1 apoptosis 2 1.
`COc1ccc(CN(C)C[C@@H]2Oc3ccc(NS(=O)(=O)c4ccc(Cl)cc4)cc3CC(=O)N([C@H](C)CO)C[C@H]2C)cc1` gave T cruzi HTS 68*, A1 apoptosis 2 -1 and INS-1E ATP HTS 0.
`COC(=O)CCCCCCC(=O)N/N=C/CC1=C(C)CCCC1(C)C` gave T cruzi HTS -3, A1 apoptosis 2 -1 and INS-1E ATP HTS 9.
For C=CCNC(=O)[C@@H]1[C@H]2C(=O)O[C@H](c3ccccc3)[C@H](c3ccccc3)N2[C@H](c2ccccc2OCCO)[C@@]12C(=O)Nc1ccc(C#CC3(O)CCCCCC3)cc12 the results were A1 apoptosis 2 -1.
`C[C@H]1CN([C@@H](C)CO)C(=O)c2cc(NS(=O)(=O)c3ccc(F)cc3)ccc2O[C@@H]1CN(C)S(=O)(=O)c1ccc(Cl)cc1` gave T cruzi HTS 5, A1 apoptosis 2 0 and INS-1E ATP HTS 0.
`C[C@H]1CN([C@@H](C)CO)C(=O)Cc2cc(NC(=O)c3ccncc3)ccc2O[C@H]1CN(C)Cc1ccc(C(=O)Nc2ccccc2N)cc1` gave T cruzi HTS 34 and INS-1E ATP HTS 1.
COc1ccc(S(=O)(=O)N[C@@H]2CCCN(Cc3cccc(OCCO)c3)C2)cc1 was read as A1 apoptosis 2 0.
For C[C@H](CO)N1C[C@H](C)[C@H](CN(C)Cc2ccc3c(c2)OCO3)Oc2ncc(-c3cc4ccccc4o3)cc2C1=O the results were T cruzi HTS 78* and A1 apoptosis 2 -2.
For O=C(N/N=C/c1ccc2ccccc2c1)c1ccccc1O the results were T cruzi HTS -25, A1 apoptosis 2 -2 and INS-1E ATP HTS -30.
COc1ccc(S(=O)(=O)Nc2ccc3c(c2)C(=O)N([C@H](C)CO)C[C@H](C)[C@H](CN(C)C(=O)Nc2ccc(C(F)(F)F)cc2)OCCCC[C@@H](C)O3)cc1 was read as T cruzi HTS 65*, A1 apoptosis 2 -1 and INS-1E ATP HTS -19.
`C[C@@H]1CN([C@H](C)CO)C(=O)c2cccc(NC(=O)c3nc4ccccc4s3)c2O[C@H]1CN(C)C(=O)Nc1ccc(F)cc1` gave T cruzi HTS -21, A1 apoptosis 2 0 and INS-1E ATP HTS 6.
Cc1nc(S(=O)(=O)NC[C@@H]2CCCN(Cc3ccc(OCCO)cc3)C2)cn1C was read as A1 apoptosis 2 0.
For C[C@@H]1CN([C@H](C)CO)C(=O)c2cccc(NC(=O)Nc3ccccc3)c2O[C@H]1CN(C)Cc1ccc(C(F)(F)F)cc1 the results were T cruzi HTS 33, A1 apoptosis 2 0 and INS-1E ATP HTS -18.

High-throughput results as filed in PubChem BioAssay.
